Data reported in ChEMBL document CHEMBL3758100, “4H-Chromene-based anticancer agents towards multi-drug resistant HL60/MX2 human leukemia: SAR at the 4th and 6th positions” (Bioorg Med Chem, 2016).

How the values were obtained:
[1] = Cytotoxicity against human HL60 cells assessed as cell growth inhibition after 48 hrs by cell titer blue cell viability assay; type: functional, cell-based; settings: HL-60, 48 h
In short: (§1)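 HL60 or HL60/MX2 cells kept in RPMI 1640 with 10% FBS and 1% penicillin–streptomycin at 37 °C, 5% CO2. Seeded at 1 × 10^4 cells/well and exposed to serial dilutions (1% DMSO final; 1% DMSO medium as control) in triplicate for 48 h. Viability read by CellTiter-Blue. IC50 fitted with a dose–response model; at least three biological repeats on different days; mean ± SD.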

[2] = Cytotoxicity against human HL60/MX2 cells assessed as cell growth inhibition after 48 hrs by cell titer blue cell viability assay; type: functional, cell-based; settings: HL60/MX2, 48 h; in short: as §1
HL-60 = test: Selectivity ratio of IC50 for human HL60/MX2 cells to IC50 for human HL60 cells; type: functional
In short: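 Ratio of IC50 in HL60/MX2 over HL60, both from the 48 h CellTiter-Blue growth-inhibition assay. IC50s are means of at least three biological repeats. Two-tailed Student t test between the two cell lines.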

| Compound | IC50 [1] [µM] | IC50 [2] [µM] | Ratio IC50 (HL-60) |
| --- | --- | --- | --- |
| C#CCOC(=O)C1=C(N)Oc2ccc(-c3cc(OC)cc(OC)c3)cc2C1CC(=O)c1ccccc1 (configuration not stated) | 7.3 | 5.9 | 0.81 |
| CCCC(=O)CC1C(C(=O)OCC)=C(N)Oc2ccc(-c3cc(OC)cc(OC)c3)cc21 (configuration not stated) | 27.3 | 11.7 | 0.43 |
| C#CCOC(=O)CC1C(C(=O)OCC#C)=C(N)Oc2cc(C)c(-c3cccc(N)c3)c(C)c21 (configuration not stated) | 50.5 | 82.2 | 1.63 |
| CCOC(=O)C1=C(N)Oc2ccc(-c3cc(OC)cc(OC)c3)cc2C1CC(=O)c1ccccc1 (configuration not stated) | 109 | 41 | 0.38 |
| C#CCOC(=O)C1=C(N)Oc2ccc(-c3cc(OC)cc(OC)c3)cc2C1CC(=O)CCC (configuration not stated) | 6.9 | 5.4 | 0.78 |
| C#CCOC(=O)C1=C(N)Oc2ccc(-c3cc(OC)cc(OC)c3)cc2C1CC(O)CCC (configuration not stated) | 46.6 | 35.8 | 0.77 |
| C#CCOC(=O)C1=C(N)Oc2ccc(-c3cc(OC)cc(OC)c3)cc2C1CC(O)c1ccccc1 (configuration not stated) | 100 | 54 | 0.54 |
| C#CCOC(=O)CC1C(C(=O)OCC#C)=C(N)Oc2ccc(-c3cc(OC)cc(OC)c3)cc21 (configuration not stated) | 1.16 | 0.86 | 0.74 |
| C#CCOC(=O)CC1C(C(=O)OCC#C)=C(N)Oc2cc3c(cc21)-c1cc(OC)cc(OC)c1CO3 (configuration not stated) | 41.9 | 7.4 | 0.18 |
| C#CCOC(=O)CC1C(C(=O)OCC#C)=C(N)Oc2ccc(-c3cccc(N)c3)cc21 (configuration not stated) | 1.73 | 0.54 |  |
| CCOC(=O)CC1C(C(=O)OCC)=C(N)Oc2ccc(-c3cc(OC)cc(OC)c3)cc21 (configuration not stated) | 5.4 | 1.7 | 0.32 |
